From PMC7967294 (ACS chemical neuroscience, 2020)

Assays:
[1] = biological target: T1, GluN1/GluN2B (Rattus norvegicus, UniProt P35439+Q00960); conditions: cited from earlier work
[2] = biological target: T2, GluN1/GluN2A (Rattus norvegicus, UniProt P35439+Q00959); conditions: cited from earlier work
[3] = biological target: T3, GluN1/GluN2D (Rattus norvegicus, UniProt P35439+Q62645); conditions: cited from earlier work
[4] = biological target: T4, GluN1/GluN2C (Rattus norvegicus, UniProt P35439+Q00961); conditions: cited from earlier work
[5] = biological target: T1, GluN1/GluN2B; conditions: cited from earlier work; remark: listed apart in the source
[6] = biological target: T2, GluN1/GluN2A; conditions: cited from earlier work; remark: listed apart in the source
[7] = tested on: GluN2C- and GluN2D-containing NMDARs; experiment: Two electrode voltage clamp recording, Xenopus oocytes, CIQ-sensitive subunits; type: cell-based, rat
[8] = biological target: T4, GluN1/GluN2C; experiment: Two electrode voltage clamp recording, Xenopus oocytes; type: cell-based
Summary of the method: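 Xenopus oocytes expressing GluN1/GluN2 (1:2 cRNA) were clamped at −40 mV at 23 °C, 2–5 days post-injection, with 30 μM glycine in all solutions. Test compound was applied at increasing concentrations during saturating 100 μM glutamate/30 μM glycine. […] Data came from 5–22 oocytes, 2–3 batches.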

[9] = biological target: T3, GluN1/GluN2D; experiment: Two electrode voltage clamp recording, Xenopus oocytes; type: cell-based
[10] = biological target: T1, GluN1/GluN2B; experiment: Two electrode voltage clamp recording, Xenopus oocytes; type: cell-based; conditions: read-out: response, % of control
Summary of the method: (§1)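 Defolliculated stage V–VI Xenopus laevis oocytes were injected with GluN1 and GluN2 cRNA at a 1:2 ratio (0.2–10 ng total) and recorded 2–5 days later at 23 °C by two-electrode voltage clamp at −40 mV, with gravity-fed solutions. Currents evoked by 100 μM glutamate plus 30 μM glycine were measured with 100 μM test compound, as % of control; n = 6 oocytes.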

[11] = biological target: T2, GluN1/GluN2A; experiment: as above; type: cell-based; conditions: read-out: response, % of control
Summary of the method: as §1

[12] = saturating glutamate and glycine, oocytes

T2 sequence (Q00959 23-1464, other chains not shown): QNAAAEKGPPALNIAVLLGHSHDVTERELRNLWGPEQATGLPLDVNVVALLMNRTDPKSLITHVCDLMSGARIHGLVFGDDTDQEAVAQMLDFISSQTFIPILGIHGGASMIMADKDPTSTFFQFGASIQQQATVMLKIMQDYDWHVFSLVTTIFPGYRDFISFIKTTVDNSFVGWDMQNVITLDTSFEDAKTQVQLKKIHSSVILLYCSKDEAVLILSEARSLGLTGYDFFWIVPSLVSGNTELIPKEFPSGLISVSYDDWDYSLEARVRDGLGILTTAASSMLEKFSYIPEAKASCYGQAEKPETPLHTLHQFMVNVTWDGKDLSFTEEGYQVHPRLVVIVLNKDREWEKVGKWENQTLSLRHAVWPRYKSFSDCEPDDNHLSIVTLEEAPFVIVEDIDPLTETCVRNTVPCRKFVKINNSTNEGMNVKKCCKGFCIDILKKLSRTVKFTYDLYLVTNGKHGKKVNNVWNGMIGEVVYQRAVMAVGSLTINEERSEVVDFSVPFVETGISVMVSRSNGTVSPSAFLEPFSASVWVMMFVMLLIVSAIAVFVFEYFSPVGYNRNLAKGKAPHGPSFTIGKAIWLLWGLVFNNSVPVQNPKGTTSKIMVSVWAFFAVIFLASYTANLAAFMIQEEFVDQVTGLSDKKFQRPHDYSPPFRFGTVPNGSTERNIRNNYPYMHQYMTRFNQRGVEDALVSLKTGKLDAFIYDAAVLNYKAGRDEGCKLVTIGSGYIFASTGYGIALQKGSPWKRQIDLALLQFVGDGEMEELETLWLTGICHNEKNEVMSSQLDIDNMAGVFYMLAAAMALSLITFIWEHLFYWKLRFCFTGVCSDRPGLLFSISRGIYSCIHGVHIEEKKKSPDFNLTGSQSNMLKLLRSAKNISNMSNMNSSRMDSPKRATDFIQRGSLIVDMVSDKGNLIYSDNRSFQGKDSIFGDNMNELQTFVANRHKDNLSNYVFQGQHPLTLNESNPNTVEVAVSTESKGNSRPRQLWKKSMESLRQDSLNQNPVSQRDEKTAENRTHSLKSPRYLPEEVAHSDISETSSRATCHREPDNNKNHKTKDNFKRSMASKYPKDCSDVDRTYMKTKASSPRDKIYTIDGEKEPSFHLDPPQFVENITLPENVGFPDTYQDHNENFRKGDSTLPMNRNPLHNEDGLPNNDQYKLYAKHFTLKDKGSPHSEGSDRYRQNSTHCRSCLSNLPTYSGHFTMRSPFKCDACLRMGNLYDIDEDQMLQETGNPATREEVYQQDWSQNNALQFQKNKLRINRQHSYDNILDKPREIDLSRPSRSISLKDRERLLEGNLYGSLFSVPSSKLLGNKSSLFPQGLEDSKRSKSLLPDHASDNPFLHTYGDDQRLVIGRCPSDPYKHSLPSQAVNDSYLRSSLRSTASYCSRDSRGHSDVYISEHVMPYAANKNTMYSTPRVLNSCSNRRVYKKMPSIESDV
T3 sequence (Q62645 28-1323, other chains not shown): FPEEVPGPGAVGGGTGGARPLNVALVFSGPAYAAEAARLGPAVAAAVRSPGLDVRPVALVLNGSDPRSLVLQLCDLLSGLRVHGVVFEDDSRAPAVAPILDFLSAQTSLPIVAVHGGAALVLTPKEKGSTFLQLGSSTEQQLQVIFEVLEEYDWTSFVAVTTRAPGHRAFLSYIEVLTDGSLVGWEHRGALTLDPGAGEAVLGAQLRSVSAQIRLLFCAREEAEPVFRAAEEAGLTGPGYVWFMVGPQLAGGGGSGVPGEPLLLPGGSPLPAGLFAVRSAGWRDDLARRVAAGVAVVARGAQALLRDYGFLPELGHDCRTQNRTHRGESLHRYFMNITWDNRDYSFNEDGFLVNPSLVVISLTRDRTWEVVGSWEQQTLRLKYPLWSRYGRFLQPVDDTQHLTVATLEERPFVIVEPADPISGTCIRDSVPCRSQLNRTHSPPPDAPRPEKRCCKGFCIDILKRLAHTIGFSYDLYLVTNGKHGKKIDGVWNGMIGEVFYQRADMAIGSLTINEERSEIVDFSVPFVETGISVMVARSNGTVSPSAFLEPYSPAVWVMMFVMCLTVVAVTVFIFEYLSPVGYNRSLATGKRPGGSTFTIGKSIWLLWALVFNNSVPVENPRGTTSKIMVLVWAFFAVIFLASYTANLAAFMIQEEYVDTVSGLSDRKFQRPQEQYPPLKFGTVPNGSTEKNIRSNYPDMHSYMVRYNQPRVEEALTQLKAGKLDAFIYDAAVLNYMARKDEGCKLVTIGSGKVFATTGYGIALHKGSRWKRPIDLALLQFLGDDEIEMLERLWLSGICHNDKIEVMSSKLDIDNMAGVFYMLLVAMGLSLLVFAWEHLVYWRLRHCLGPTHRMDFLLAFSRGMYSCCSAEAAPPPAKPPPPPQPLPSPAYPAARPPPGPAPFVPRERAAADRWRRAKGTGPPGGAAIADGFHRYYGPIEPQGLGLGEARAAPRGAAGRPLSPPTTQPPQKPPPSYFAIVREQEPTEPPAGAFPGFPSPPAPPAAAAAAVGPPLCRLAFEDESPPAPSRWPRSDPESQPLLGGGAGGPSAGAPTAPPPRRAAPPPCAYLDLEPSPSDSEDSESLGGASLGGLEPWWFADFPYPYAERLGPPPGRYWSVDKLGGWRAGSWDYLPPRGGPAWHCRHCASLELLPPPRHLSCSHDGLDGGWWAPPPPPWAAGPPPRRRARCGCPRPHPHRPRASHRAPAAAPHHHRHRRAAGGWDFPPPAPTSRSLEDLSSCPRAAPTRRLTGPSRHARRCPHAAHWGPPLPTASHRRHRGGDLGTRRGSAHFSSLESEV
T4 sequence (Q00961 20-1237, other chains not shown): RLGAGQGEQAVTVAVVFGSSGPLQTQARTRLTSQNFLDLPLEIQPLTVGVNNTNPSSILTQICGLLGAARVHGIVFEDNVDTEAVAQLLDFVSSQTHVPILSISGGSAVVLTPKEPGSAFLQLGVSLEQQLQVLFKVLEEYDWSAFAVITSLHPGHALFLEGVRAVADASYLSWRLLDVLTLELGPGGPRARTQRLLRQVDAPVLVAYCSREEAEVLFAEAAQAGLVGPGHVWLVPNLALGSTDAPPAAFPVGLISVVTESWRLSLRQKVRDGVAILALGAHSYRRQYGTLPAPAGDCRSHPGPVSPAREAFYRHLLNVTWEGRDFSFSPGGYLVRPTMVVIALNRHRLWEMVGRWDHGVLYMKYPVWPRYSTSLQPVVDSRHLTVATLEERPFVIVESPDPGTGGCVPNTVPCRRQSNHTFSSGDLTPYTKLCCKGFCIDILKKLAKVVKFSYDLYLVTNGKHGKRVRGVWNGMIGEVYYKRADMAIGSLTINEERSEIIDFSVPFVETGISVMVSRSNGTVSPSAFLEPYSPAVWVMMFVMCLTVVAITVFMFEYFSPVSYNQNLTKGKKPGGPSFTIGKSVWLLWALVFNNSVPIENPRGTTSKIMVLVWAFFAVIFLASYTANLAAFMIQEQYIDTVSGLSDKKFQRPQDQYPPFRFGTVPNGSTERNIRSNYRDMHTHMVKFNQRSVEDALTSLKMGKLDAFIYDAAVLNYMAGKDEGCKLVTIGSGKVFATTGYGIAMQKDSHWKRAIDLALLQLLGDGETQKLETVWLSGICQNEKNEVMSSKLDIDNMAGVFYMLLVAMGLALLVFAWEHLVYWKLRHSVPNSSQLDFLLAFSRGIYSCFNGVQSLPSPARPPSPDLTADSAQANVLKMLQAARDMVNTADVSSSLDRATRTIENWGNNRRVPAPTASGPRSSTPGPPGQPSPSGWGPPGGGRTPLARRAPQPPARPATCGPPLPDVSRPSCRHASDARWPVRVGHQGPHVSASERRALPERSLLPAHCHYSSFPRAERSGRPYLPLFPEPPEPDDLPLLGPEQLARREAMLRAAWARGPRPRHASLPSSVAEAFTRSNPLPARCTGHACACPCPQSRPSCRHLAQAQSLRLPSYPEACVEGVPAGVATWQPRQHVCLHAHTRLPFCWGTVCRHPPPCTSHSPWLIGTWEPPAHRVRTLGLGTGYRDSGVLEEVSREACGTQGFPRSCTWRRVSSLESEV

## COc1ccc(OCC2c3cc(OC)c(OC)cc3CCN2C(=O)c2cccc(Cl)c2)cc1 (single isomer, unassigned; (+)) [CIQ, (+)-(3-chlorophenyl)(6,7-dimethoxy-1-((4-methoxyphenoxy)methyl)-3,4-dihydroisoquinolin-2(1H)-yl)methanone]
[1]
  effect at low agonist concentrations: no effect
[2]
  effect at low agonist concentrations: no effect
[3]
  effect on the deactivation time course following glutamate removal: no detectable effect
[4]
  effect on the deactivation time course following glutamate removal: modest effects
[5]
  effect on the deactivation time course following glutamate removal: no detectable effect
[6]
  effect on the deactivation time course following glutamate removal: no detectable effect
[7]; EC30 concentrations of glutamate and glycine
  enhancement of the response at EC30 glutamate and glycine: ≤ 5 fold
[7]; maximally effective agonist
  enhancement of the response to maximally effective glutamate and glycine: 2 fold
[8]; [12]
  potentiation, % of control: 340% ± 27%
[9]; [12]
  potentiation, % of control: 281% ± 10%

## CNC(=O)N1N=C(c2ccc(N)cc2)c2cc3c(cc2CC1C)OCO3 (centres unmarked) [GYKI 53655]
[10]
  remaining activity at 100 µM: 107%
[11]
  remaining activity at 100 µM: 104%
[8]
  IC50: 143 µM
[9]
  IC50: 133 µM
